Here are results for 2 compounds from ChEMBL document CHEMBL4428077, “Synthesis and Biological Evaluation of N-((1-(4-(Sulfonyl)piperazin-1-yl)cycloalkyl)methyl)benzamide Inhibitors of Glycine Transporter-1” (J Med Chem, 2016).

Data set [1] addresses Cytochrome P450 3A4 (Homo sapiens, UniProt P08684). Put plainly: Inhibition of CYP3A4 (unknown origin). The class given is ADME.
The nature of data set [2]: Drug level in cynomolgus monkey CSF at 10 mg/kg, po measured at 1 hr post dose by LC-MS/MS analysis. Type of data set: ADME, organism-based, Macaca fascicularis, Cerebrospinal fluid. As to conditions: read-out: Drug uptake. The gist of the method: (§1)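 Cynomolgus monkeys (n = 3/group) fitted with subcutaneous CSF ports were dosed orally at 0.4−15.7 μmol/kg in 5% Solutol plus 20% Captisol in 25 mM PBS, pH 2. CSF (about 0.30 mL) and blood were sampled predose and at 0.5, 1, 2, 3, 4, 8, 12 and 24 h. Quantitation limit 1.0 ng/mL; mean ± SD.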

Data set [3] can be described thus: Volume of distribution at steady state in cynomolgus monkey at 1 mg/kg, iv or 5 mg/kg, po measured up to 12 or 24 hrs post dose by LC-MS/MS analysis. The class given is ADME, organism-based, Macaca fascicularis. The note with it: in vivo, read-out: Vdss. Put shortly: (§2)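 Three female cynomolgus monkeys per group, single dose: IV 1.5 μmol/kg in 5% DMSO/10% Solutol in saline, pH 6.5 (2 mL/kg), or PO 7.8 μmol/kg in 5% Solutol in 20% Captisol, 25 mM PBS, pH 2 (5 mL/kg). Parameters come from plasma concentration–time data; mean ± SD.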

Data set [4] in a line: Efflux ratio of apparent permeability in human Caco2 cells. Type of data set: ADME, cell-based. The note with it: Caco-2.
Data set [5] in a line: Drug level in cynomolgus monkey CSF at 10 mg/kg, po measured at 3 hrs post dose by LC-MS/MS analysis. As to conditions: read-out: Drug uptake. Type of data set: ADME, organism-based, Macaca fascicularis, Cerebrospinal fluid. Put shortly:
as §1

Data set [6] in a line: Protein binding in monkey plasma. The note with it: cynomolgus monkey, read-out: PPB (converted).
Data set [7] is described as follows: Drug level in cynomolgus monkey plasma at 10 mg/kg, po measured at 4 hrs post dose by LC-MS/MS analysis. The class given is ADME, organism-based, Macaca fascicularis.
Data set [8] deals with Cytochrome P450 2D6 (Homo sapiens, UniProt P10635). Put plainly: Inhibition of CYP2D6 (unknown origin). The class given is ADME.
Data set [9] is described as follows: Drug level in cynomolgus monkey CSF at 10 mg/kg, po measured at 8 hrs post dose by LC-MS/MS analysis. Type of data set: ADME, organism-based, Macaca fascicularis, Cerebrospinal fluid. As to conditions: read-out: Drug uptake. The gist of the method: as §1
In data set [10] the target is Cytochrome P450 2C19 (Homo sapiens, UniProt P33261). The data set is described as follows: Inhibition of CYP2C19 (unknown origin). Type of data set: ADME.
The nature of data set [11]: Drug level in cynomolgus monkey plasma at 10 mg/kg, po measured at 3 hrs post dose by LC-MS/MS analysis. The class given is ADME, organism-based, Macaca fascicularis.
Data set [12] is described as follows: Cmax in cynomolgus monkey plasma at 5 mg/kg, po by LC-MS/MS analysis. Type of data set: ADME, organism-based, Macaca fascicularis. The arrangement: dose 5 mg/kg, route oral. Put shortly: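 Single-dose PK in female cynomolgus monkeys, n = 3 per group: 1.5 μmol/kg IV in 5% DMSO/10% Solutol in saline, pH 6.5 (2 mL/kg), or 7.8 μmol/kg PO in 5% Solutol in 20% Captisol, 25 mM PBS, pH 2 (5 mL/kg). Plasma parameters reported as mean ± SD.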

The nature of data set [13]: Drug level in po dosed Sprague-Dawley rat plasma measured 2 hrs post dose by LC-MS/MS analysis. Type of data set: ADME, organism-based. The note with it: in vivo.
Data set [14] is described as follows: Drug level in cynomolgus monkey CSF at 0.3 to 3 mg/kg, po measured up to 24 hrs post dose by LC-MS/MS analysis. As to conditions: in vivo, BLD = below limit of detection. Type of data set: ADME, organism-based, Macaca fascicularis, Cerebrospinal fluid. Put shortly:
as §1

Data set [15] is described as follows: Drug level in cynomolgus monkey plasma at 10 mg/kg, po measured at 2 hrs post dose by LC-MS/MS analysis. The class given is ADME, organism-based, Macaca fascicularis. Put shortly: as §1
A short description of data set [16]: Oral bioavailability in cynomolgus monkey at 5 mg/kg measured up to 24 hrs post dose by LC-MS/MS analysis. The note with it: in vivo. The class given is ADME, organism-based, Macaca fascicularis. Put shortly:
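Three female cynomolgus monkeys per group; single oral dose of 7.8 μmol/kg in 5% Solutol in 20% Captisol, 25 mM PBS, pH 2 (5 mL/kg), with a separate IV arm at 1.5 μmol/kg in 5% DMSO/10% Solutol in saline, pH 6.5 (2 mL/kg). F = (AUC_INFpo × Dose_iv)/(AUC_INFiv × Dose_po); mean ± SD.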

Data set [17] in a line: Total clearance in cynomolgus monkey at 1 mg/kg, iv or 5 mg/kg, po measured up to 12 or 24 hrs post dose by LC-MS/MS analysis. Type of data set: ADME, organism-based, Macaca fascicularis. As to conditions: in vivo. Put shortly: as §2
For data set [18], the system named is Rattus norvegicus. Put plainly: In vivo inhibition of glycine transporter-1 in Sprague-Dawley rat assessed as increase in medial prefrontal cortex glycine level at 3 to 10 mg/kg, po administered through oral gavage measured after 80 to 300 mins by LC-MS/MS analysis relative to control. The class given is functional. The arrangement: scale not given: the % may be the effect or the level left. Put shortly: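 Freely moving drug-naive adult male Sprague-Dawley rats, n = 5-6 per group, given 1.5, 4.7 or 15.7 μmol/kg by oral gavage at t = 0. Vehicle was 5% Solutol / 20% Captisol in 25 mM PBS, pH 2. mPFC dialysate was sampled over 5 h and analysed by HPLC-MS/MS. Values were normalized to basal levels (t = -80 to 0 min). Two-way repeated-measures ANOVA with Student-Newman-Keuls test.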

Data set [19] in a line: Drug level in cynomolgus monkey plasma at 10 mg/kg, po measured at 1 hr post dose by LC-MS/MS analysis. The class given is ADME, organism-based, Macaca fascicularis. Put shortly: as §1
Data set [20] is described as follows: Drug level in cynomolgus monkey plasma at 3 mg/kg, po measured at 0.5 hr post dose by LC-MS/MS analysis. Type of data set: ADME, organism-based, Macaca fascicularis.
A short description of data set [21]: Apparent permeability from apical to basolateral side in human Caco2 cells. As to conditions: Caco-2. Type of data set: ADME, cell-based. Put shortly:
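Caco-2 monolayer permeability measured in both the A-to-B and B-to-A directions and reported as P_app (×10⁻⁶ cm/s).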

Data set [22] is described as follows: Drug level in cynomolgus monkey CSF at 10 mg/kg, po measured at 24 hrs post dose by LC-MS/MS analysis. The class given is ADME, organism-based, Macaca fascicularis, Cerebrospinal fluid. The note with it: read-out: Drug uptake. Put shortly:
as §1

A short description of data set [23]: Toxicity in Sprague-Dawley rat assessed as gross behavioral abnormality at 1 to 10 mg/kg, po qd for 5 days. The class given is organism-based. As to conditions: in vivo, 120 h. Put shortly: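 Drug-naive Sprague–Dawley rats (n = 5/group) were dosed orally once daily for 5 days at 1.6, 4.8 or 16.1 μmol/kg in 5% Solutol/20% Captisol in 25 mM PBS, pH 2.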
The nature of data set [24]: Drug level in Sprague-Dawley rat plasma at 100 mg/kg, po measured 2 hrs post dose by LC-MS/MS analysis. The class given is ADME, organism-based. The gist of the method:
(§3)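 Drug-naive Sprague−Dawley rats (n = 4−5/group) were dosed orally once in 5% Solutol plus 20% Captisol in 25 mM PBS, pH 2, and euthanized 2 h later by CO₂. CSF was drawn from the cisterna magna. Drug was measured in CSF, brain and plasma; data as mean ± SEM.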

The nature of data set [25]: Drug level in Sprague-Dawley rat CSF at 30 mg/kg, po measured 2 hrs post dose by LC-MS/MS analysis. Type of data set: ADME, organism-based, Cerebrospinal fluid. The note with it: read-out: Drug uptake. The gist of the method: as §3
A short description of data set [26]: Drug level in Sprague-Dawley rat plasma at 1 mg/kg, po qd for 5 days measured 2 hrs post last dose by LC-MS/MS analysis. Type of data set: ADME, organism-based. Put shortly: (§4)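 Drug-naive Sprague−Dawley rats (n = 5/group) were dosed orally once daily for 5 days in 5% Solutol plus 20% Captisol in 25 mM PBS, pH 2, and sacrificed 2 h after the last dose. Drug was measured in CSF, brain and plasma; mean ± SEM.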

Data set [27] in a line: Drug level in Sprague-Dawley rat CSF at 1 mg/kg, po qd for 5 days measured 2 hrs post last dose by LC-MS/MS analysis. Type of data set: ADME, organism-based, Cerebrospinal fluid. As to conditions: read-out: Drug uptake. The gist of the method:
as §4

Structures are written as SMILES.

Cytochrome P450 3A4, sequence (P08684 whole entry): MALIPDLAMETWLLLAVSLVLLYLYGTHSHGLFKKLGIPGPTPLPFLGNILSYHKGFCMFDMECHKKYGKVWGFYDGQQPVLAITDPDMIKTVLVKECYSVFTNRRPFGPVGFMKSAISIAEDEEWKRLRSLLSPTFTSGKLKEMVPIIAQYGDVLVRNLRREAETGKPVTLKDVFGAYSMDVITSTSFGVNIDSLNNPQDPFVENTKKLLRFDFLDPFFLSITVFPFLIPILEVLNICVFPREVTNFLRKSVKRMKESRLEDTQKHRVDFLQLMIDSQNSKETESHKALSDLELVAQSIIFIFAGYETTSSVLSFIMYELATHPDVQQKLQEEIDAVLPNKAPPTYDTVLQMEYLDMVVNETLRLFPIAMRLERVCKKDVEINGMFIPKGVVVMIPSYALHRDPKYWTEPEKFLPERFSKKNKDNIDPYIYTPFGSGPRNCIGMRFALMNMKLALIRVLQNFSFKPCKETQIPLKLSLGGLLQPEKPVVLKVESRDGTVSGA
Cytochrome P450 2C19, sequence (P33261 whole entry): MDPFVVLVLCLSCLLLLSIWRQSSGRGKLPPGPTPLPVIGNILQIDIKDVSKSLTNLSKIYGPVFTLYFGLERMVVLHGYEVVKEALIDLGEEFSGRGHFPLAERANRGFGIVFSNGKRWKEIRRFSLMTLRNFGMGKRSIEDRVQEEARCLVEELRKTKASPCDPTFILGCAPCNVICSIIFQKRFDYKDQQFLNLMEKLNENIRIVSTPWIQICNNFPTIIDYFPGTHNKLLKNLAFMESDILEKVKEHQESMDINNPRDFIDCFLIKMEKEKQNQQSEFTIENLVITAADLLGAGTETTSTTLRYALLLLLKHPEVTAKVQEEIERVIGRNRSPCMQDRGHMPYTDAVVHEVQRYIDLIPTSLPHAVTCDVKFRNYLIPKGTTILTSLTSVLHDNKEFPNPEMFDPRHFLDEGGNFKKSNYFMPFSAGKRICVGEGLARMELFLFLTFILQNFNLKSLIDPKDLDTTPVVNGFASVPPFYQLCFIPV
Cytochrome P450 2D6, sequence (P10635 whole entry): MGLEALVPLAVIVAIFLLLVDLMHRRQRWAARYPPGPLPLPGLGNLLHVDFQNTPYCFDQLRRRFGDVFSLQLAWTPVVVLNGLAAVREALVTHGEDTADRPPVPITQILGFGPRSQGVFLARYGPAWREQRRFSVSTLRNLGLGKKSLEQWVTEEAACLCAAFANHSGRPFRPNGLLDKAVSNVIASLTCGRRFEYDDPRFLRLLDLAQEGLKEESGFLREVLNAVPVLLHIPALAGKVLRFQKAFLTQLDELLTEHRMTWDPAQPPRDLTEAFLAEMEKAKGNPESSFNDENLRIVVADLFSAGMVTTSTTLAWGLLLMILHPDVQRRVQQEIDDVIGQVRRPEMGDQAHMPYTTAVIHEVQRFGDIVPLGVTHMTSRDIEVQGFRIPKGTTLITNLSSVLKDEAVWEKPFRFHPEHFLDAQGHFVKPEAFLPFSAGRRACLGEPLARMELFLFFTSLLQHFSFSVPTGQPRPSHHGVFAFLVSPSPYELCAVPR

On to `CC(NC(=O)c1ccc(C(F)(F)F)cc1Cl)C1(N2CCN(S(=O)(=O)c3cn(C)nn3)CC2)CCC(F)(F)CC1.Cl` (single isomer, unassigned; (+)), for which the 50% inhibitory concentration (IC50) in [1], in [8] and in [10] was above 7.2 µM throughout. Moreover, the figures for the concentration at 1 h in data set [2] and in data set [19] were 5.9 ng/mL and 203 ng/mL, respectively. Also, in data set [3], the Vd worked out at 1.93 L/kg. Also, the efflux ratio in [4] turned out to be 2. The concentration at 3 h in data set [5] came out at 11.3 ng/mL; in data set [11] it was 205 ng/mL. Also, in data set [6], the fraction unbound is 0.19. Moreover, the concentration at 4 h in data set [7] worked out at 224 ng/mL. For the same compound, in [9], the concentration at 8 h worked out at 7.6 ng/mL. The compound further had a Cmax in data set [12] of 105 ng/mL. Moreover, the Drug uptake result in data set [13] is “Dose-dependent effect”; in data set [14], “Bld”. Further, the concentration at 2 h in [15] was determined as 222 ng/mL. In data set [16], this compound yielded a bioavailability of 31%. For the same compound, the clearance in data set [17] was 24.9 mL/min/kg. Besides, in data set [18], the Activity was above 150%. In addition, in [20], the concentration at 0.5 h came out at 1.6 ng/mL. In [21], the Papp A→B worked out at 23.9 ×10⁻⁶ cm/s. In addition, the concentration at 24 h in data set [22] is 1.2 ng/mL.

Turning to `Cl.Cn1cc(S(=O)(=O)N2CCN(C3(CNC(=O)c4ccc(C(F)(F)F)cc4Cl)CCC(F)(F)CC3)CC2)nn1`, the Activity entry in [23] is reported as “Non-Toxic”. Also, the concentration at 2 h came out at 334 nM in [24], 8.3 nM in data set [25], 38.2 nM in data set [26] and 1 nM in [27].
